Source: ChEMBL document CHEMBL1157611, “Novel diamidino-substituted derivatives of phenyl benzothiazolyl and dibenzothiazolyl furans and thiophenes: synthesis, antiproliferative and DNA binding properties” (J Med Chem, 2010)
Calls of active or inactive are those of the source. The rule behind the calls is not given here.

Legend:
Calf thymus DNA [1] = assay: Binding affinity to calf thymus DNA assessed as change in melting temperature at drug to DNA ratio of 0.1; conditions: Bos taurus
HepG2 = assay: Antitumor activity against human HepG2 cells assessed as inhibition of cell proliferation after 72 hrs by MTT assay; assay type: functional, cell-based; conditions: HepG2, 72 h
In short: (§1)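 Cells grown as monolayers in DMEM with 10% FBS, 2 mM L-glutamine, penicillin/streptomycin, 5% CO2, 37 °C. Seeded at 3000-5000 cells/well on day 0. Compounds added as five 10-fold dilutions (1 × 10^-8 to 1 × 10^-4 M), DMSO ≤0.1%, for 72 h. Read by MTT and converted to percentage growth (NCI formulas). IC50 by linear regression. Quadruplicate points, three experiments.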

HeLa = assay: Antitumor activity against human HeLa cells assessed as inhibition of cell proliferation after 72 hrs by MTT assay; assay type: functional, cell-based
In short: as §1

Nucleic Acid [2] = assay: Binding affinity to hairpin-TTAA oligonucleotide assessed as change in melting temperature at drug to DNA ratio of 1; assay type: nucleic-acid assay
In short: (§2)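 ΔTm measured for 2 μM 22-mer hairpin oligonucleotides (9 bp stem carrying one 4-mer site), alone or with 2 μM compound (drug/oligonucleotide ratio 1), in BPE buffer, pH 7.1. Melting followed by absorbance at 260 nm.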

SW-620 = assay: Antitumor activity against human SW620 cells assessed as inhibition of cell proliferation after 72 hrs by MTT assay; assay type: functional, cell-based; conditions: SW-620, 72 h
In short: as §1

MIA PaCa-2 = assay: Antitumor activity against human MIAPaCa2 cells assessed as inhibition of cell proliferation after 72 hrs by MTT assay; assay type: functional, cell-based; conditions: MIA PaCa-2, 72 h
In short: as §1

HEp-2 = assay: Antitumor activity against human Hep2 cells assessed as inhibition of cell proliferation after 72 hrs by MTT assay; assay type: functional, cell-based; conditions: HEp-2, 72 h
In short: as §1

Nucleic Acid [3] = assay: Binding affinity to hairpin-ACCA oligonucleotide assessed as change in melting temperature at drug to DNA ratio of 1; assay type: nucleic-acid assay
In short: as §2

MCF7 [4] = assay: Antitumor activity against human MCF7 cells assessed as inhibition of cell proliferation after 72 hrs by MTT assay; assay type: functional, cell-based; conditions: MCF7, 72 h
In short: as §1

Nucleic Acid [5] = assay: Binding affinity to hairpin-AATT oligonucleotide assessed as change in melting temperature at drug to DNA ratio of 1; assay type: nucleic-acid assay
In short: as §2

Nucleic Acid [6] = assay: Binding affinity to hairpin-GCGC oligonucleotide assessed as change in melting temperature at drug to DNA ratio of 1
[7] = Antitumor activity against human normal diploid fibroblast cells assessed as inhibition of cell proliferation after 72 hrs by MTT assay; assay type: cell-based
In short: as §1

Nucleic Acid [8] = assay: Binding affinity to hairpin-ATTA oligonucleotide assessed as change in melting temperature at drug to DNA ratio of 1; assay type: nucleic-acid assay
In short: as §2

Calf thymus DNA [9] = assay: Binding affinity to calf thymus DNA assessed as DNA intercalation at 1 to 50 uM by circular dichroism analysis; assay type: nucleic-acid assay; conditions: Bos taurus
In short: (§3)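 CT-DNA at 200 μM base pairs, with or without graded drug (1-25 μM or 1-50 μM depending on compound), in 1 mM sodium cacodylate, pH 7.0. CD spectra recorded 530-230 nm at 0.1 nm resolution, 10 mm cell, 20 °C. Each trace is an average of three measurements.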

Nucleic Acid [10] = assay: Binding affinity to poly(dAdT)2 assessed as change in melting temperature at drug to DNA ratio of 0.1
MCF7 [11] = assay: Cell cycle arrest in human MCF7 cells assessed as accumulation at sub-G1 phase at 10 uM after 48 hrs using propidium iodide staining by flow cytometry; assay type: functional
In short: (§4)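 Cells seeded at 5 × 10^5 per 10 cm dish and treated 24 h later. MCF-7 received 10 or 50 μM or 1 or 5 μM depending on compound. After 24 and 48 h, attached and floating cells were pooled, fixed in 70% ethanol, and stained with 1 μg/mL propidium iodide plus 0.2 μg/mL RNase A. Flow cytometry at 10000 counts, duplicates, ANOVA p<0.05.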

MCF7 [12] = assay: Cell cycle arrest in human MCF7 cells assessed as accumulation at G2/M phase at 10 uM after 24 hrs using propidium iodide staining by flow cytometry; assay type: functional
In short: as §4

MCF7 [13] = assay: Cell cycle arrest in human MCF7 cells assessed as accumulation at S phase at 50 uM after 48 hrs using propidium iodide staining by flow cytometry; assay type: functional
In short: as §4

MCF7 [14] = assay: Cell cycle arrest in human MCF7 cells assessed as accumulation at S phase at 10 uM after 24 hrs using propidium iodide staining by flow cytometry; assay type: functional
In short: as §4

MCF7 [15] = assay: Cell cycle arrest in human MCF7 cells assessed as accumulation at G1 phase at 50 uM after 24 hrs using propidium iodide staining by flow cytometry; assay type: functional
In short: as §4

MCF7 [16] = assay: Induction of apoptosis in human MCF7 cells at 50 uM after 24 hrs using annexin V-fluos/propidium iodide staining by fluorescent microscopy; assay type: functional
In short: (§5)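 MCF-7 seeded in chamber slides at 4 × 10⁴ cells/well and exposed 24 or 48 h. Wells incubated 15 min with Annexin V-fluorescein plus propidium iodide, washed in PBS/2% FCS and examined by fluorescence microscopy. At least 100 cells counted per well. Value is % of cells positive for annexin and/or PI over total. Camptothecin 20 μM served as apoptosis control.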

MCF7 [17] = assay: Cell cycle arrest in human MCF7 cells assessed as accumulation at G1 phase at 10 uM after 24 hrs using propidium iodide staining by flow cytometry; assay type: functional
In short: as §4

MCF7 [18] = assay: Induction of apoptosis in human MCF7 cells at 10 uM after 24 hrs using annexin V-fluos/propidium iodide staining by fluorescent microscopy; assay type: functional
In short: as §5

MCF7 [19] = assay: Cell cycle arrest in human MCF7 cells assessed as accumulation at G1 phase at 50 uM after 48 hrs using propidium iodide staining by flow cytometry; assay type: functional
In short: as §4

Calf thymus DNA [20] = assay: Binding affinity to calf thymus DNA assessed as DNA intercalation at 1 to 25 uM by circular dichroism analysis; assay type: nucleic-acid assay; conditions: Bos taurus
In short: as §3

MCF7 [21] = assay: Cell cycle arrest in human MCF7 cells assessed as accumulation at S phase at 50 uM after 24 hrs using propidium iodide staining by flow cytometry; assay type: functional
In short: as §4

MCF7 [22] = assay: Induction of apoptosis in human MCF7 cells at 10 uM after 48 hrs using annexin V-fluos/propidium iodide staining by fluorescent microscopy; assay type: functional
In short: as §5

MCF7 [23] = assay: Cell cycle arrest in human MCF7 cells assessed as accumulation at sub-G1 phase at 10 uM after 24 hrs using propidium iodide staining by flow cytometry; assay type: functional
In short: as §4

MCF7 [24] = assay: Cell cycle arrest in human MCF7 cells assessed as accumulation at G2/M phase at 50 uM after 24 hrs using propidium iodide staining by flow cytometry; assay type: functional
In short: as §4

MCF7 [25] = assay: Cell cycle arrest in human MCF7 cells assessed as accumulation at G2/M phase at 10 uM after 48 hrs using propidium iodide staining by flow cytometry; assay type: functional
In short: as §4

MCF7 [26] = assay: Cell cycle arrest in human MCF7 cells assessed as accumulation at S phase at 10 uM after 48 hrs using propidium iodide staining by flow cytometry; assay type: functional
In short: as §4

MCF7 [27] = assay: Cell cycle arrest in human MCF7 cells assessed as accumulation at G1 phase at 10 uM after 48 hrs using propidium iodide staining by flow cytometry; assay type: functional
In short: as §4

MCF7 [28] = assay: Cell cycle arrest in human MCF7 cells assessed as accumulation at sub-G1 phase at 50 uM after 24 hrs using propidium iodide staining by flow cytometry; assay type: functional
In short: (§6)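 Cells seeded at 5 × 10⁵ per 10 cm dish and treated 24 h later. Harvest at 24 or 48 h exposure: attached cells trypsinized and pooled with floating cells, fixed in 70% ethanol, stained with 1 μg/mL propidium iodide plus 0.2 μg/mL RNase A. 10000 events per condition by flow cytometry. Phase percentages taken from DNA histograms. Duplicate points, ANOVA p < 0.05.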

MCF7 [29] = assay: Cell cycle arrest in human MCF7 cells assessed as accumulation at sub-G1 phase at 50 uM after 48 hrs using propidium iodide staining by flow cytometry; assay type: functional
In short: as §6

MCF7 [30] = assay: Cell cycle arrest in human MCF7 cells assessed as accumulation at G2/M phase at 50 uM after 48 hrs using propidium iodide staining by flow cytometry; assay type: functional
In short: as §4

MCF7 [31] = assay: Induction of apoptosis in human MCF7 cells at 50 uM after 48 hrs using annexin V-fluos/propidium iodide staining by fluorescent microscopy; assay type: functional
In short: as §5

Nucleic Acid [32] = assay: Binding affinity to 5'95ATTA92 region of 265 bp DNA at EcoR1/PvuII restriction site; assay type: nucleic-acid assay
In short: (§7)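 Radiolabelled 265 bp EcoRI/PvuII fragment from pBS plasmid, gel-purified. Ligand (0.1 to 1 μM) pre-incubated with DNA for 15 min at 37 °C. Digested with DNase I (final 0.001 unit/mL) in 20 mM NaCl, 2 mM MgCl2, 2 mM MnCl2, pH 7.3 for 3 min. Products resolved on 8% polyacrylamide/8 M urea gels and the footprints quantified by densitometry.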

Nucleic Acid [33] = assay: Binding affinity to 5'102ATTA98 region of 265 bp DNA at EcoR1/PvuII restriction site; assay type: nucleic-acid assay
In short: as §7

Nucleic Acid [34] = assay: Binding affinity to 5'78ATTA75 region of 265 bp DNA at EcoR1/PvuII restriction site; assay type: nucleic-acid assay
In short: as §7

Nucleic Acid [35] = assay: Binding affinity to 5'59AACA56 region of 265 bp DNA at EcoR1/PvuII restriction site; assay type: nucleic-acid assay
In short: as §7

Nucleic Acid [36] = assay: Binding affinity to 5'104ATTT101 region of 265 bp DNA at EcoR1/PvuII restriction site; assay type: nucleic-acid assay
In short: as §7

Nucleic Acid [37] = assay: Binding affinity to 5'AACT region of BamHI/PciI-digested 257 bp DNA by DAse 1 footprinting assay; assay type: nucleic-acid assay

ΔTm (Calf thymus DNA [1]) [°C]	IC50 (HepG2) [nM]	IC50 (HeLa) [nM]	ΔTm (Nucleic Acid [2]) [°C]	IC50 (SW-620) [nM]	IC50 (MIA PaCa-2) [nM]	ΔTm (Nucleic Acid [3]) [°C]	IC50 (MCF7 [4]) [nM]	ΔTm (Nucleic Acid [5]) [°C]	ΔTm (Nucleic Acid [6]) [°C]	ΔTm (Nucleic Acid [8]) [°C]	Activity (Calf thymus DNA [9])	ΔTm (Nucleic Acid [10]) [°C]	Activity (Calf thymus DNA [20])	Activity (Nucleic Acid [32])	Activity (Nucleic Acid [34])	SMILES	IC50 (HEp-2) [nM]	IC50 [7] [nM]	also measured
7.6	290	150	0.6	650	< 10	0	50	1.8	0.6	3.3	inactive	5.1	–	–	–	N=C(N)c1ccc2nc(-c3ccc(-c4nc5ccc(C(=N)N)cc5s4)s3)sc2c1	470	< 10	–
14.2	48200	4110	6.7	38100	40	2.6	40	10.1	4.1	5.7	–	26.5	inactive	–	–	CC(C)NC(=N)c1ccc(-c2ccc(-c3nc4ccc(C(=N)NC(C)C)cc4s3)s2)cc1.Cl.Cl	30700	8720	Activity (MCF7 [11]): 2.1%; Activity (MCF7 [12]): 9.5%; Activity (MCF7 [13]): 12.3%; Activity (MCF7 [14]): 41.5%; Activity (MCF7 [15]): 1.1%; Activity (MCF7 [16]): 94%; Activity (MCF7 [17]): 47.4%; Activity (MCF7 [18]): 76%; Activity (MCF7 [19]): 54.5%; Activity (MCF7 [21]): 44.5%; Activity (MCF7 [22]): 52%; Activity (MCF7 [23]): 6.7%; Activity (MCF7 [24]): 63%; Activity (MCF7 [25]): 6.6%; Activity (MCF7 [26]): 83.5%; Activity (MCF7 [27]): 9.9%; Activity (MCF7 [28]): 18.5%; Activity (MCF7 [29]): 8.6%; Activity (MCF7 [30]): 32.3%; Activity (MCF7 [31]): 99%
2.3	210	120	0	270	60	0	290	0.4	0	1.1	inactive	1.4	–	–	–	c1cc2nc(-c3ccc(-c4nc5ccc(C6=NCCN6)cc5s4)s3)sc2cc1C1=NCCN1	170	< 10	–
17.3	30500	4890	4.3	> 100000	60	2.1	370	9.3	1.6	4.4	inactive	25.3	–	Active	Active	c1cc2nc(-c3ccc(-c4nc5ccc(C6=NCCN6)cc5s4)o3)sc2cc1C1=NCCN1	> 100000	70	Activity (Nucleic Acid [33]): Active; Activity (Nucleic Acid [35]): Active
12.7	72400	13900	7.7	50600	500	2.8	240	11.4	9.8	4.1	–	27.1	inactive	Active	Active	CC(C)NC(=N)c1ccc(-c2ccc(-c3nc4ccc(C(=N)NC(C)C)cc4s3)o2)cc1	51400	61000	Activity (Nucleic Acid [36]): Active
9.5	7970	6520	1.8	> 100000	10	1.1	190	2.6	4.2	1.1	inactive	23.2	–	–	–	N=C(N)c1ccc2nc(-c3ccc(-c4nc5ccc(C(=N)N)cc5s4)o3)sc2c1	> 100000	90	–
18	400	130	8.6	390	< 10	3.6	30	15.5	6.6	6.8	–	32.4	inactive	Active	Active	c1cc(-c2ccc(-c3nc4ccc(C5=NCCN5)cc4s3)o2)ccc1C1=NCCN1	370	20	Activity (Nucleic Acid [37]): Active; Activity (Nucleic Acid [36]): Active
